{
  "source": "ChEMBL document CHEMBL4196123",
  "about": "“Discovery of an Orally Bioavailable Dual PI3K/mTOR Inhibitor Based on Sulfonyl-Substituted Morpholinopyrimidines” (ACS Med Chem Lett, 2018)",
  "key": {"[1]": {"test": "Apparent permeability across basolateral to apical side in human Caco2 cells measured after 90 mins by LC-MS/MS analysis", "assay_type": "ADME, cell-based", "conditions": "Caco-2"}, "[2]": {"target": "Voltage-gated inwardly rectifying potassium channel KCNH2 (Homo sapiens, UniProt Q12809)", "test": "Inhibition of recombinant human ERG expressed in CHO cells by automated whole cell patch clamp Qpatch method", "assay_type": "cell-based"}, "[3]": {"target": "PI3-kinase p110-alpha/p85-alpha (Homo sapiens, UniProt P42336, E545K)", "sequence (P42336 whole entry E545K, looked up)": "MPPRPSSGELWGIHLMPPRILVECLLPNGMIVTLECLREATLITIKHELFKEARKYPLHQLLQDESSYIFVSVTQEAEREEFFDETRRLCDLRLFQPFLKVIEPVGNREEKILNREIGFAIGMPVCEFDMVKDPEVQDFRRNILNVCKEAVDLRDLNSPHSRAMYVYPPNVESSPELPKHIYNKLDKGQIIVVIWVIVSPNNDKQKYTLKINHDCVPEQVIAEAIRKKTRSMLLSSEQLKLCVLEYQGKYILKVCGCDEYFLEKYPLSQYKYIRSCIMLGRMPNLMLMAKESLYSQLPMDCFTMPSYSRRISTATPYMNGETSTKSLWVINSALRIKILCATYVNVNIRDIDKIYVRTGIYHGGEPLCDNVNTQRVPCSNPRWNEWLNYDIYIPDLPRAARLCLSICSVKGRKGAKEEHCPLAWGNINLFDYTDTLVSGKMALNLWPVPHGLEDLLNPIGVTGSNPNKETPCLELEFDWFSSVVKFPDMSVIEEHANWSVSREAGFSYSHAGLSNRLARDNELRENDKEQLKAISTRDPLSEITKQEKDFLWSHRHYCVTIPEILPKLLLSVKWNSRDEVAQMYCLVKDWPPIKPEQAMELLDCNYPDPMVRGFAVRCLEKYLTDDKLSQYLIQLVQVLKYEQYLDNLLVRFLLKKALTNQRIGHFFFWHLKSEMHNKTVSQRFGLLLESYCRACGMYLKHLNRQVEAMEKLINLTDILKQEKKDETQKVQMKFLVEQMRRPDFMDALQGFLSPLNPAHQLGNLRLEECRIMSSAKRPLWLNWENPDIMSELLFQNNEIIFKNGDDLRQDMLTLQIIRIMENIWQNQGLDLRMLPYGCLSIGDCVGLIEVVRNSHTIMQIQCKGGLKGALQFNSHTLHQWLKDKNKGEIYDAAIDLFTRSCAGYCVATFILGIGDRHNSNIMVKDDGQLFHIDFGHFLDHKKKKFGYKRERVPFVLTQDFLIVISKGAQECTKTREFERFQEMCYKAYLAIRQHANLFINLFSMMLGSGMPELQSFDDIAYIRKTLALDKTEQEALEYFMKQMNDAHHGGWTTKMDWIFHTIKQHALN", "test": "Inhibition of recombinant human His-tagged p85alpha/p110alpha E545K mutant expressed in insect cells"}, "[4]": {"target": "Serine/threonine-protein kinase ATR (Homo sapiens) (UniProt Q13535)", "sequence (Q13535 whole entry, looked up)": "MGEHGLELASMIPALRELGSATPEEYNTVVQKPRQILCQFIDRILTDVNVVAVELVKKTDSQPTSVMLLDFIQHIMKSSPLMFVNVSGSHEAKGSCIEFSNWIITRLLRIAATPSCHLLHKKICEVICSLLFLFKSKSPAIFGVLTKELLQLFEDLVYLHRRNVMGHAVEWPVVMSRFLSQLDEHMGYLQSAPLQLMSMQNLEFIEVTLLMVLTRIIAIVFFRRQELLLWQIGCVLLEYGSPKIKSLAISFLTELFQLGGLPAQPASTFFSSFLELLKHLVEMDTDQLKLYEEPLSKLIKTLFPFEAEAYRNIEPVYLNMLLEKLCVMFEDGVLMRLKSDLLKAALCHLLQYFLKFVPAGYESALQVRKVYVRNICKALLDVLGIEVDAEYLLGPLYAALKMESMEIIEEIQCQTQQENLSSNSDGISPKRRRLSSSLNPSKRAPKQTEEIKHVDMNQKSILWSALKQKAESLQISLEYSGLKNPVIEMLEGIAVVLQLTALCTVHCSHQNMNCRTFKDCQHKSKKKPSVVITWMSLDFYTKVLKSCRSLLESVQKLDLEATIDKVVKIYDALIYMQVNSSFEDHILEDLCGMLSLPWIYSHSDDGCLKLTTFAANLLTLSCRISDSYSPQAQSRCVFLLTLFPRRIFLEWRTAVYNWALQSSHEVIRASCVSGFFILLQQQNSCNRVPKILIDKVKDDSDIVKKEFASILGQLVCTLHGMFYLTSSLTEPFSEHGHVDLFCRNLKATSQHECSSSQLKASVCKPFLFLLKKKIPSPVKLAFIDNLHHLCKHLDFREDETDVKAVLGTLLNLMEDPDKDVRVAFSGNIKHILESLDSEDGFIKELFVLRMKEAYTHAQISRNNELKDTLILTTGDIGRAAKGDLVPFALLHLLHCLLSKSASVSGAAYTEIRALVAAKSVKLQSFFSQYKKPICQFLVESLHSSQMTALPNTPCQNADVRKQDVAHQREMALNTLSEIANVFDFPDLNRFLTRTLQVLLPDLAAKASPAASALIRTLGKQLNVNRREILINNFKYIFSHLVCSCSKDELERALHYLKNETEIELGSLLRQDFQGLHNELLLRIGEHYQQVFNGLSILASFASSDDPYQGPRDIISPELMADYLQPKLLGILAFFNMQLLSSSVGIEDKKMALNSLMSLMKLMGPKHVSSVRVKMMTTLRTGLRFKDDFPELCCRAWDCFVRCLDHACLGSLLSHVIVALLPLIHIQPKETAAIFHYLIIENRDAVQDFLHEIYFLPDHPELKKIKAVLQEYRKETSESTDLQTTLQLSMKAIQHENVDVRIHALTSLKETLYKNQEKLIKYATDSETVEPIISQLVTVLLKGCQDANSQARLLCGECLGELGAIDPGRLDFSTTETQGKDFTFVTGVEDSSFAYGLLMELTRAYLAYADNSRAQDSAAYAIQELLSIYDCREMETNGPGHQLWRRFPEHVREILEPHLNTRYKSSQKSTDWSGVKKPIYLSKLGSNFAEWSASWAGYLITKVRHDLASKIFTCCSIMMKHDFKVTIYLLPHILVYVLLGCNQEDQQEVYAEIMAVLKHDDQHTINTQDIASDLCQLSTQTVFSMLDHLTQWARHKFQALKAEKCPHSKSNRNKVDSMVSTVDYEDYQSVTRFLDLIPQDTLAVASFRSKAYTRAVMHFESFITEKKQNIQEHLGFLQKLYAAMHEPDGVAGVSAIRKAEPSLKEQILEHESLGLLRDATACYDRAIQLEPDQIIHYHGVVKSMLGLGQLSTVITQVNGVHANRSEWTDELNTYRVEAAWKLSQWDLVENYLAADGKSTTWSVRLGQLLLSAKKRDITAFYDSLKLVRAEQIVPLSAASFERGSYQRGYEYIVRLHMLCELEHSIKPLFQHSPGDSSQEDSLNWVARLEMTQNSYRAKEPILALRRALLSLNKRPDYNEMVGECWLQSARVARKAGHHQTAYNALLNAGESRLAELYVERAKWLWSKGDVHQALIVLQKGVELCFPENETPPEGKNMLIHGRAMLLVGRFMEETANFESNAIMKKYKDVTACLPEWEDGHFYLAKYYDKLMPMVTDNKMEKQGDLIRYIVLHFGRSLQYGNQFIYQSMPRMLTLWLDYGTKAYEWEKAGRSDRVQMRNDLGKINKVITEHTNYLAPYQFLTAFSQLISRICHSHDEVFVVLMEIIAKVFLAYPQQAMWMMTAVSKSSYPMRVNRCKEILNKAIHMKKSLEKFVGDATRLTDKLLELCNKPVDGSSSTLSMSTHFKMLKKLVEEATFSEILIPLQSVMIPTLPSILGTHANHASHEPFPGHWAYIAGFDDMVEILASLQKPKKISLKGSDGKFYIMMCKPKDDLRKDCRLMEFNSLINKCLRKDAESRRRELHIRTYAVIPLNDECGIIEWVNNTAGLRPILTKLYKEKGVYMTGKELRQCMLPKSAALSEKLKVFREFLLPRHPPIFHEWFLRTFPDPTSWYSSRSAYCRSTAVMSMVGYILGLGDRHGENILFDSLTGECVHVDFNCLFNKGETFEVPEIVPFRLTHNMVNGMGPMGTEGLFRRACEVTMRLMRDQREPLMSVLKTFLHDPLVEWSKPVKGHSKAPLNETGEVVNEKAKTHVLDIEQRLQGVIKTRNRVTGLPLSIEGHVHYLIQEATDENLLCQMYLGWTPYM", "test": "Inhibition of ATR in human HT-29 cells assessed as reduction in camptothecin-induced Chk1 phosphorylation at Ser345 residue at 10 uM pretreated for 1 hr followed by camptothecin addition", "assay_type": "cell-based", "in_short": "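HT-29 cells were pretreated with compound for 1 h, then exposed to camptothecin to induce DNA damage. ATR activity was read as phosphorylation of its substrate Chk1, with total Chk1 and β-actin as internal controls. […] served as reference inhibitor.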"}, "[5]": {"test": "AUClast in CD1 mouse at 10 mg/kg, po administered via gavage by LC-MS/MS analysis", "assay_type": "ADME, organism-based", "parameters": "dose 10 mg/kg, time 0 - last, route oral", "conditions": "in vivo"}, "Cytochrome P450 2C9": {"target": "Cytochrome P450 2C9 (Homo sapiens, UniProt P11712)", "test": "Inhibition of CYP2C9 in human liver microsomes using diclofenac as substrate pretreated for 5 mins followed by NADPH addition and measured after 10 mins by LC-MS analysis", "assay_type": "ADME"}, "Mus musculus [6]": {"test_system": "Mus musculus", "test": "Toxicity in Balb/c nu/nu mouse xenografted with human HT-29 cells harboring PIK3CA P449T mutant assessed as body weight loss at 7.5 mg/kg, po administered daily via gavage for 27 days relative to control", "assay_type": "organism-based", "conditions": "in vivo, 648 h", "in_short": "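Balb/c nu/nu mice with HT-29 xenografts (mean tumor about 240 mm³) received daily oral gavage for 27 days. Body weight change was measured and plotted over time. Mean ± SEM, n = 6.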"}, "[7]": {"test": "Apparent permeability across apical to basolateral side in human Caco2 cells measured after 90 mins by LC-MS/MS analysis", "assay_type": "ADME, cell-based", "conditions": "Caco-2"}, "Cytochrome P450 3A4 [8]": {"target": "T1, Cytochrome P450 3A4 (Homo sapiens, UniProt P08684)", "T1 sequence (P08684 whole entry)": "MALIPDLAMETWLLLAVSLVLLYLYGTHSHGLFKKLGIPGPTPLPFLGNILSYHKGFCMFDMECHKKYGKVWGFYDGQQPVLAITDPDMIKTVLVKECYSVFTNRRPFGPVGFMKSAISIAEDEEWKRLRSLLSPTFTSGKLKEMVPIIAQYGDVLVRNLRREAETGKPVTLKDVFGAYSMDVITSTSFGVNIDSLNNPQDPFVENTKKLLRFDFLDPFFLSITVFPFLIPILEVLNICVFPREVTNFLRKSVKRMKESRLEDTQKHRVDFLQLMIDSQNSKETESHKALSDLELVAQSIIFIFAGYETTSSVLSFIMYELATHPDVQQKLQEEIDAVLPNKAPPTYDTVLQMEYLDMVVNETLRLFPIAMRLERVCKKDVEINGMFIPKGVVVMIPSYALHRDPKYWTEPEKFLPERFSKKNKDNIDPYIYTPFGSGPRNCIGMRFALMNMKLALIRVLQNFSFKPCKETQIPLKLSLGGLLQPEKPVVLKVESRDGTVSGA", "test": "Inhibition of CYP3A4 in human liver microsomes using testosterone as substrate pretreated for 5 mins followed by NADPH addition and measured after 5 mins by LC-MS analysis", "assay_type": "ADME"}, "Cytochrome P450 2C8": {"target": "Cytochrome P450 2C8 (Homo sapiens, UniProt P10632)", "sequence (P10632 whole entry)": "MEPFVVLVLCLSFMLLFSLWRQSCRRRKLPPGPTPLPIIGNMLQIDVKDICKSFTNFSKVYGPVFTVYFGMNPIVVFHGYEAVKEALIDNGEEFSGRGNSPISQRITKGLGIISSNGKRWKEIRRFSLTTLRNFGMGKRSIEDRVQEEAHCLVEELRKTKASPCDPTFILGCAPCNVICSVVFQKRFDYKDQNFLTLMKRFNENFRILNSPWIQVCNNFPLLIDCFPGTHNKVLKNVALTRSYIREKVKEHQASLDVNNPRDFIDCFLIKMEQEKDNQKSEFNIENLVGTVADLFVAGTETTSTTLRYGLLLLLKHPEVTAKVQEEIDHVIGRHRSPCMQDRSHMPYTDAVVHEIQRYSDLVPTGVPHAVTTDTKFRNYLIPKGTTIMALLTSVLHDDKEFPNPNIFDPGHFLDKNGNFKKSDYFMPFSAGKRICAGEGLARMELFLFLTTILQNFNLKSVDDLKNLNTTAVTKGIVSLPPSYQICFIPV", "test": "Inhibition of CYP2C8 in human liver microsomes using paclitaxel as substrate pretreated for 5 mins followed by NADPH addition and measured after 10 mins by LC-MS analysis", "assay_type": "ADME"}, "[9]": {"target": "PI3-kinase p110-delta/p85-alpha (Homo sapiens, UniProt O00329)", "test": "Inhibition of recombinant human full-length N-terminal His6-tagged p110delta/recombinant human full length p85alpha expressed in baculovirus infected Sf21 insect cells using PIP2 as substrate measured after 1 hr by Alexa633 Tracer-based fluorescence polarization assay"}, "Cytochrome P450 2D6": {"target": "Cytochrome P450 2D6 (Homo sapiens, UniProt P10635)", "test": "Inhibition of CYP2D6 in human liver microsomes using bufuralol as substrate pretreated for 5 mins followed by NADPH addition and measured after 10 mins by LC-MS analysis", "assay_type": "ADME"}, "HT-29": {"test_system": "HT-29", "test": "Antitumor activity against human HT-29 cells harboring PIK3CA P449T mutant xenografted in Balb/c nu/nu mouse assessed as tumor growth inhibition at 7.5 mg/kg, po administered daily via gavage for 27 days relative to control", "assay_type": "functional", "conditions": "HT-29, po, 648 h, read-out: TGI", "in_short": "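Balb/c nu/nu mice carrying HT-29 xenografts were dosed by daily oral gavage for 27 days, starting when mean tumor size was about 240 mm³; vehicle group as control. Tumor volume estimated over time, and TGI calculated after 27 days. Mean ± SEM, n = 6. Dunnett's multiple comparison test.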"}, "[10]": {"target": "Phosphatidylinositol 4,5-bisphosphate 3-kinase catalytic subunit alpha isoform (Homo sapiens, UniProt P42336, H1047R)", "sequence (P42336 whole entry H1047R, canonical isoform)": "as the sequence (P42336 whole entry E545K, looked up) above, with K545E, H1047R counted along it", "test": "Inhibition of p110alpha H1047R mutant (unknown origin)"}, "[11]": {"test": "Intrinsic clearance in human liver microsomes at […] pretreated up to 45 mins followed by NADPH addition and measured by LC-MS/MS analysis", "assay_type": "ADME, microsome", "conditions": "read-out: CLH"}, "Cytochrome P450 3A4 [12]": {"target": "T1, Cytochrome P450 3A4", "test": "Inhibition of CYP3A4 in human liver microsomes using midazolam as substrate pretreated for 5 mins followed by NADPH addition and measured after 5 mins by LC-MS analysis", "assay_type": "ADME"}, "MCF7": {"test_system": "MCF7", "test": "Antiproliferative activity against human MCF7 cells harboring PIK3CA E545K mutant after 72 hrs by MTT assay", "assay_type": "functional, cell-based", "conditions": "MCF7, 72 h"}, "Mus musculus [13]": {"test_system": "Mus musculus", "test": "Toxicity in Balb/c nu/nu mouse xenografted with human HT-29 cells harboring PIK3CA P449T mutant assessed as survival at 7.5 mg/kg, po administered daily via gavage for 27 days measured post last dose", "assay_type": "organism-based", "conditions": "in vivo, 648 h", "in_short": "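Balb/c nu/nu mice carrying HT-29 xenografts (PIK3CA P449T), dosed by daily oral gavage for 27 days starting when mean tumor size was about 240 mm³, alongside a vehicle group. Survival was recorded after the 27-day treatment. Body weight change was measured over time. n = 6 per group, mean ± SEM, Dunnett's multiple comparison test.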"}, "[14]": {"test": "Oral bioavailability in CD1 mouse at 10 mg/kg administered via gavage by LC-MS/MS analysis", "assay_type": "ADME, organism-based", "conditions": "in vivo"}, "HUVEC": {"test_system": "HUVEC", "test": "Cytotoxicity against HUVEC after 72 hrs by MTT assay", "assay_type": "cell-based", "conditions": "Homo sapiens"}, "[15]": {"test": "AUClast in CD1 mouse at 5 mg/kg, iv by LC-MS/MS analysis", "assay_type": "ADME, organism-based", "parameters": "dose 5 mg/kg, time 0 - last, route intravenous", "conditions": "in vivo"}, "Cytochrome P450 2C19": {"target": "Cytochrome P450 2C19 (Homo sapiens, UniProt P33261)", "test": "Inhibition of CYP2C19 in human liver microsomes using S-Mephenytoin as substrate pretreated for 5 mins followed by NADPH addition and measured after 45 mins by LC-MS analysis", "assay_type": "ADME"}, "T47D": {"test_system": "T47D", "test": "Antiproliferative activity against human T47D cells harboring PI3KCA H1047R mutant after 72 hrs by MTT assay", "assay_type": "functional, cell-based"}, "PI3K p110 beta/p85 alpha": {"target": "PI3K p110 beta/p85 alpha (Homo sapiens, UniProt P42338)", "test": "Inhibition of recombinant human full-length N-terminal His6-tagged p110beta/recombinant human full length p85alpha expressed in baculovirus infected Sf21 insect cells using PIP2 as substrate measured after 1 hr by Alexa633 Tracer-based fluorescence polarization assay"}, "[16]": {"test": "Half life in CD1 mouse at 10 mg/kg, po administered via gavage by LC-MS/MS analysis", "assay_type": "ADME, organism-based", "conditions": "in vivo"}, "[17]": {"test": "Cmax in CD1 mouse at 10 mg/kg, po administered via gavage by LC-MS/MS analysis", "assay_type": "ADME, organism-based", "parameters": "dose 10 mg/kg, route oral", "conditions": "in vivo"}, "[18]": {"test": "Half life in CD1 mouse at 5 mg/kg, iv by LC-MS/MS analysis", "assay_type": "ADME, organism-based", "conditions": "in vivo"}, "Cytochrome P450 2B6": {"target": "Cytochrome P450 2B6 (Homo sapiens, UniProt P20813)", "test": "Inhibition of CYP2B6 in human liver microsomes using bupropion as substrate pretreated for 5 mins followed by NADPH addition and measured after 10 mins by LC-MS analysis", "assay_type": "ADME"}, "[19]": {"test": "Efflux ratio of apparent permeability from basolateral to apical side over apical to basolateral side in human Caco2 cells after 90 mins by LC-MS/MS analysis", "assay_type": "ADME, cell-based", "conditions": "Caco-2"}, "[20]": {"test": "Volume of distribution at steady state in CD1 mouse at 5 mg/kg, iv by LC-MS/MS analysis", "assay_type": "ADME, organism-based", "conditions": "in vivo, read-out: Vdss"}},
  "note": "Calls of active or inactive are those of the source. The calls are words filed in the database; no cut-off is given here.",
  "data": [
    {"smiles": "C[C@H]1COCCN1c1nc(-c2cnc(N)cc2F)cc(C2(S(C)(=O)=O)CC2)n1", "values": [
      {"measurement": "Papp B→A at 1.5 h", "setting": "[1]", "value": "> 10", "unit": "×10⁻⁶ cm/s"},
      {"measurement": "IC50", "setting": "[2]", "value": "> 30", "unit": "µM"},
      {"measurement": "IC50", "setting": "[3]", "value": 0.011, "unit": "µM"},
      {"measurement": "inhibition", "setting": "[4]", "value": "Active"},
      {"measurement": "AUC(0-t)", "setting": "[5]", "value": 10400, "unit": "ng·h/mL"},
      {"measurement": "IC50", "setting": "Cytochrome P450 2C9", "value": "> 10", "unit": "µM"},
      {"measurement": "Activity", "setting": "Mus musculus [6]", "value": 15, "unit": "%"},
      {"measurement": "Papp A→B at 1.5 h", "setting": "[7]", "value": "> 10", "unit": "×10⁻⁶ cm/s"},
      {"measurement": "IC50", "setting": "Cytochrome P450 3A4 [8]", "value": "> 10", "unit": "µM"},
      {"measurement": "IC50", "setting": "Cytochrome P450 2C8", "value": "> 10", "unit": "µM"},
      {"measurement": "IC50", "setting": "[9]", "value": 0.046, "unit": "µM"},
      {"measurement": "IC50", "setting": "Cytochrome P450 2D6", "value": "> 10", "unit": "µM"},
      {"measurement": "inhibition in vivo at 7.5 mg/kg", "setting": "HT-29", "value": 72.9, "unit": "%"},
      {"measurement": "IC50", "setting": "[10]", "value": 0.015, "unit": "µM"},
      {"measurement": "CLint scaled", "setting": "[11]", "value": "5 to 16", "unit": "mL/min/kg"},
      {"measurement": "IC50", "setting": "Cytochrome P450 3A4 [12]", "value": "> 10", "unit": "µM"},
      {"measurement": "IC50", "setting": "MCF7", "value": 0.011, "unit": "µM"},
      {"measurement": "Activity", "setting": "Mus musculus [13]", "value": "Non-Toxic"},
      {"measurement": "bioavailability", "setting": "[14]", "value": 94.6, "unit": "%"},
      {"measurement": "IC50", "setting": "HUVEC", "value": 0.108, "unit": "µM"},
      {"measurement": "AUC(0-t)", "setting": "[15]", "value": 5440, "unit": "ng·h/mL"},
      {"measurement": "IC50", "setting": "Cytochrome P450 2C19", "value": "> 10", "unit": "µM"},
      {"measurement": "IC50", "setting": "T47D", "value": 0.03, "unit": "µM"},
      {"measurement": "IC50", "setting": "PI3K p110 beta/p85 alpha", "value": 0.376, "unit": "µM"},
      {"measurement": "half-life", "setting": "[16]", "value": 2.87, "unit": "h"},
      {"measurement": "Cmax", "setting": "[17]", "value": 2980, "unit": "ng/mL"},
      {"measurement": "half-life", "setting": "[18]", "value": 1.59, "unit": "h"},
      {"measurement": "IC50", "setting": "Cytochrome P450 2B6", "value": "> 10", "unit": "µM"},
      {"measurement": "efflux ratio at 1.5 h", "setting": "[19]", "value": 0.66},
      {"measurement": "Vd", "setting": "[20]", "value": 1.4, "unit": "L/kg"}
    ]}
  ]
}
